# Measured values from different studies.
# Compare with care: the assays were run in different laboratories.
# PADI3: Protein-arginine deiminase type-3 (PADI3, Homo sapiens, UniProt Q9ULW8)
# AMY2: Pancreatic alpha-amylase (AMY2, Sus scrofa, UniProt P00690)
# GAK: Cyclin-G-associated kinase (GAK, Homo sapiens, UniProt O14976)
# KRAS G12C: GTPase KRas (KRAS, Homo sapiens, UniProt P01116, G12C)
# Maoa: Amine oxidase [flavin-containing] A (Maoa, Rattus norvegicus, UniProt P21396)
# Genome polyprotein protease: Genome polyprotein, protease (Hepatitis C virus genotype 1b, UniProt Q9WMX2)
SMILES,target,test,setting,quantity,result
N=C(CF)NCCC[C@H](NC(=O)c1ccc(-c2ccccc2)cc1)c1nn[nH]n1,PADI3,"enzyme activity, inhibitor",,kinact/KI,5.08 M⁻¹ s⁻¹
O=S(=O)(Nc1nccs1)c1ccc(N=NN(O)c2ccccc2)cc1,AMY2,"enzyme activity, inhibitor",60 µg/mL,inhibition,15.8%
COc1cc(Nc2ccnc3cc(C#N)ccc23)cc(OC)c1OC,GAK,"thermal stability, DSF",10 µM,ΔTm,5.3 °C
COc1cc(C=Cc2cc(-c3ccc(N(C)C)cc3)nc(O)n2)ccc1O,AMY2,"enzyme activity, inhibitor, absorbance",5 µg/mL,inhibition,72.4%
Cc1noc(NS(=O)(=O)c2ccc(N=NN(O)c3ccccc3)cc2)c1C,AMY2,"enzyme activity, inhibitor",240 µg/mL,inhibition,63.2%
COc1cc(Nc2ccnc3ccccc23)cc(OC)c1OC,GAK,"thermal stability, DSF",10 µM,ΔTm,4.4 °C
N=C(CF)NCCC[C@H](NC(=O)c1ccccc1C(=O)O)c1nn[nH]n1,PADI3,"enzyme activity, inhibitor",,kinact/KI,63.3 M⁻¹ s⁻¹
CCN(O)N=Nc1ccc(S(=O)(=O)Nc2cc(C)on2)cc1,AMY2,"enzyme activity, inhibitor",20 µg/mL,inhibition,26.3%
O=C(O)CCC(=O)C(=O)O,"Lysine-specific demethylase 4D (KDM4D, Homo sapiens, UniProt Q6B0I6)","enzyme activity, substrate",,Km,6.9 µM
CN(O)N=Nc1ccc(S(=O)(=O)Nc2nccs2)cc1,AMY2,"enzyme activity, inhibitor",120 µg/mL,inhibition,42.1%
CN1CCC2(CC1)NC(=O)c1c(c3ccc(Cl)c(Cl)c3n1C)C2C#N (racemic),"Serine/threonine-protein kinase DCLK1 (DCLK1, Homo sapiens, UniProt O15075)","thermal stability, DSF",10 µM,ΔTm,-0.1 °C
COc1ccc(Nc2ccnc3ccc(C(F)(F)F)cc23)cc1OC,GAK,"thermal stability, DSF",10 µM,ΔTm,3.4 °C
C=CC(=O)Nc1ccc(-c2noc([C@@]3(C)CCCc4sc(N)c(C#N)c43)n2)cc1,KRAS G12C,"cell-free assay, inhibitor",,kinact,0.000194 s⁻¹
CCCN(O)N=Nc1ccc(S(=O)(=O)Nc2nccs2)cc1,AMY2,"enzyme activity, inhibitor",240 µg/mL,inhibition,63.2%
CC(C)(C)n1nnc([C@H](CCCNC(=N)CCl)NC(=O)c2ccc(-c3ccccc3)cc2)n1,PADI3,"enzyme activity, inhibitor",,kinact/KI,82.3 M⁻¹ s⁻¹
CCCOc1ccc(OC)c(F)c1C(=O)c1ccc(C(=O)N[C@@H]2CNC[C@H]2NC(=O)c2ccc3[nH]ncc3c2)cc1,"Serine/threonine-protein kinase MRCK beta (CDC42BPB, Homo sapiens, UniProt Q9Y5S2)","enzyme activity, inhibitor",0.5 µM,remaining activity,9%
N=C(CCl)NCCC[C@H](NC(=O)c1ccccc1)c1nn[nH]n1,PADI3,"enzyme activity, inhibitor",,kinact/KI,49.6 M⁻¹ s⁻¹
NC(=O)[C@H](CCCN=C(N)N)NC(=O)c1ccccc1,PADI3,"enzyme activity, substrate",,Km,13900 µM
CCCN(O)N=Nc1ccc(S(=O)(=O)Nc2cc(C)on2)cc1,AMY2,"enzyme activity, inhibitor",60 µg/mL,inhibition,21.1%
FC(F)(F)c1ccc2nccc(Nc3ccc4c(c3)OCO4)c2c1,GAK,"thermal stability, DSF",10 µM,ΔTm,3.2 °C
Cc1ccc(C(=O)Nc2ccc(CN3CCN(C)CC3)c(C(F)(F)F)c2)cc1C#Cc1cnc2cccnn12,GAK,"enzyme activity, inhibitor",23.5 nM,remaining activity,73%
Nc1ncnc2occ(-c3ccc(NC(=O)Nc4cc(C(F)(F)F)ccc4F)cc3)c12,GAK,"cell-free assay, inhibitor",20 µM,remaining signal,41%
Cc1ccc(C(=O)NCc2ccsc2)cc1C#Cc1cn(C(C)C)c2ncnc(N)c12,"Receptor-interacting serine/threonine-protein kinase 1 (RIPK1, Homo sapiens, UniProt Q13546)","enzyme activity, inhibitor",1 µM,activity vs control,30%
Fc1cc(Nc2ccnc3ccc(C(F)(F)F)cc23)ccc1Cl,GAK,"thermal stability, DSF",10 µM,ΔTm,4.5 °C
NCc1ccc(Br)cc1,Maoa,"enzyme activity, substrate",pH 7.5,Km,34 µM
N#Cc1ccccc1Nc1ccnc2ccc(C(F)(F)F)cc12,GAK,"thermal stability, DSF",10 µM,ΔTm,0.6 °C
COc1cc(C=CC(=O)CC(c2ccc([N+](=O)[O-])cc2)n2ccnc2)ccc1O (stereo not shown),AMY2,"enzyme activity, inhibitor, absorbance",1.25 µg/mL,inhibition,52.7%
CN1CCN(C(=O)c2ccc3cc(CCNc4ccnc5ccc(C#N)cc45)ccc3c2)CC1,"Cyclin-dependent kinase 19, with cyclin C (CDK19, Homo sapiens, UniProt Q9BWU1)","binding, TR-FRET",,kon,939000 M⁻¹ s⁻¹
Cc1cccc(N(O)N=Nc2ccc(S(=O)(=O)Nc3onc(C)c3C)cc2)c1,AMY2,"enzyme activity, inhibitor",120 µg/mL,inhibition,31.6%
CC(C)(C)n1nnc([C@H](CCCNC(=N)CF)NC(=O)c2ccc(-c3ccccc3)cc2)n1,PADI3,"enzyme activity, inhibitor",,kinact/KI,11.7 M⁻¹ s⁻¹
COc1cc(Nc2ncnc3ccc(C(F)(F)F)cc23)cc(OC)c1,GAK,"thermal stability, DSF",10 µM,ΔTm,0.7 °C
C=CC(=O)Nc1cccc(-c2noc([C@@]3(C)CCCc4sc(N)c(C#N)c43)n2)c1,KRAS G12C,cell-free assay,,kinact,0.000185 s⁻¹
Fc1cccc(Nc2ccnc3ccc(C(F)(F)F)cc23)c1,GAK,"thermal stability, DSF",10 µM,ΔTm,4.3 °C
NCc1ccc(F)cc1,Maoa,"enzyme activity, substrate",pH 7.5,Km,174 µM
COc1cc(C=Cc2cc(-c3ccccc3)nc(O)n2)ccc1O,AMY2,"enzyme activity, inhibitor, absorbance",5 µg/mL,inhibition,76.3%
CC(C)(C)n1nnc([C@H](CCCNC(=N)CCl)NC(=O)c2ccccc2C(=O)O)n1,PADI3,"enzyme activity, inhibitor",,kinact/KI,292 M⁻¹ s⁻¹
O=C1O[C@H]2[C@@H]3OC(=O)c4cc(O)c(O)c(O)c4-c4c(O)c(O)c5oc(=O)c6c(c(O)c(O)c7oc(=O)c4c5c76)-c4c(cc(O)c(O)c4O)C(=O)OC[C@H]3OC(O)[C@@H]2OC(=O)c2cc(O)c(O)c(O)c2-c2c1cc(O)c(O)c2O (mixture of isomers),Genome polyprotein protease,"enzyme activity, inhibitor, fluorescence",,IC90,~2500 nM
Cc1cc(NS(=O)(=O)c2ccc(N=NN(O)c3ccccc3)cc2)no1,AMY2,"enzyme activity, inhibitor",300 µg/mL,inhibition,73.7%
C=CC(=O)N1CCN(c2cccc(-c3noc([C@@]4(C)CCCc5sc(N)c(C#N)c54)n3)c2)CC1,KRAS G12C,"cell-free assay, inhibitor",,kinact,8.33e-05 s⁻¹
O=c1oc2c(O)c(O)cc3c(=O)oc4c(O)c(O)cc1c4c23,Genome polyprotein protease,"enzyme activity, inhibitor, fluorescence",,IC90,< 10000 nM
